The record followed here is ChEMBL document CHEMBL2321737, “Selective inhibition of glycosyltransferases by bivalent imidazolium salts” (Bioorg Med Chem, 2013).

One experiment is filed under the species Homo sapiens. Nature of the experiment: Inhibition of human C2GnT2 using GlcNAcbeta3GalNAcalpha-pnp as substrate at 0.5 mM after 1 hr in presence of phosphatidylcholine.
Experiment [1] can be described thus: Inhibition of human GNT1 using Man3-octyl as substrate at 0.5 mM after 1 hr in presence of phosphatidylcholine.
The target of experiment [2] is T1, Beta-1,3-galactosyltransferase 5 (Homo sapiens) (UniProt Q9Y2C3).
T1 sequence (whole entry): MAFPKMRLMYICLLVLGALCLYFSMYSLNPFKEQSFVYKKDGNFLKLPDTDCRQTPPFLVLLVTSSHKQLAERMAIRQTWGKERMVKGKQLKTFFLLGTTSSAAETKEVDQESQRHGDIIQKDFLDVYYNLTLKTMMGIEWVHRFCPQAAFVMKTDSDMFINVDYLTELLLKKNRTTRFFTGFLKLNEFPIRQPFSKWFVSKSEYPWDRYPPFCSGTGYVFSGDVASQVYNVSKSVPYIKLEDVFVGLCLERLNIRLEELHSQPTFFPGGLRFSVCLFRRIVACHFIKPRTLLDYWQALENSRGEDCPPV
Nature of the experiment: Inhibition of human recombinant soluble His-tagged beta3-GalT5 expressed in insect cells using GlcNAcbeta-Bn as substrate at 0.5 mM after 1 hr relative to control. In a few lines: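 Soluble His-tagged human β3-GalT5 expressed in insect cells and purified, 0.37 µg. Acceptor 0.5 mM GlcNAcβ-Bn, donor 0.5 mM UDP-Gal, inhibitor 0.5 mM bis-imidazolium salt in 10% ethanol. 1 h at 37 °C. Product isolated on AG1-X8 resin and counted by scintillation. % inhibition versus no-inhibitor control; blanks lacked acceptor. Mean ± SD of replicates.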

The species named for a further experiment is Bos taurus. Nature of the experiment: Inhibition of bovine polypeptide GalNAcT1 using AQPTPPP as substrate at 0.5 mM after 1 hr relative to control.

Several values for one entry are separate records, joined by “and”; a condition that tells them apart may be missing. Identical values can stand only once. Some results are limits rather than exact numbers.

On to `C[n+]1ccn(CCCCCCCCCCCCCCCCCCCCn2cc[n+](C)c2)c1`, for which the inhibition is less than 1% in the experiment filed under Homo sapiens; less than 1% in experiment [1]; 79.2% and 84% in experiment [2]; 96.8% and 91% in the experiment listed under Bos taurus.

The inhibition is the drop in the measured response relative to a control, in per cent.
